# Results collected from several papers.
# Protocols differ between the studies behind these lines.
# Target: Serine/threonine-protein kinase Nek2 (NEK2, Homo sapiens, UniProt P51955)
SMILES,effect on,action,technique,tested at,endpoint,value
O=C1NC(=O)c2cc(Nc3ccc(F)cc3)c(Nc3ccc(F)cc3)cc21,cell-free assay,,,0.5 µM,remaining signal,96.3%
CN(c1ncccc1CNc1nc(Nc2ccc3c(c2)CC(=O)N3)ncc1C(F)(F)F)S(C)(=O)=O,enzyme activity,inhibitor,,1 µM,inhibition,4.1%
Cc1ccc(NC(=O)c2ccc(C)c(C(F)(F)F)c2)cc1C#Cc1nn(C2CCC(O)CC2)c2ncnc(N)c12 (centres unmarked),cell-free assay,,,10 µM,remaining signal,117%
N#CC1(c2ccccn2)CCN(Cc2cc(C(=O)N3CCCC3)c(=O)n3ccccc23)CC1,cell-free assay,,competition with immobilised ligand,1 µM,remaining binding,95%
C=CC(=O)Nc1cc(Nc2nccc(Nc3cc(Cl)c(F)cc3C(C)(C)O)n2)c(OC)cc1N1CC[C@@H](N(C)C)C1,enzyme activity,inhibitor,,1 µM,inhibition,5%
CCN(CC)CCNC(=O)c1c(C)[nH]c(/C=C2\C(=O)Nc3ccc(F)cc32)c1C,enzyme activity,inhibitor,,10 µM,inhibition,28%
CC(C)(C)c1nc2c(s1)c1nc(N)ncc1c1ccc(NS(=O)(=O)c3c(F)cccc3F)c(F)c12,enzyme activity,inhibitor,radiometric,1 µM,remaining activity,103%
CCCS(=O)(=O)Nc1ccc(F)c(C(=O)c2c[nH]c3ncc(-c4ccc(Cl)cc4)cc23)c1F,enzyme activity,inhibitor,,1 µM,inhibition,< 20%
CNC(=O)c1cc(Oc2ccc(NC(=O)Nc3ccc(Cl)c(C(F)(F)F)c3)cc2)ccn1,enzyme activity,inhibitor,,0.3 µM,inhibition,-1%
Cc1c(NC(=O)c2cc(C(N)=O)nc3cc(F)ccc23)c(C(F)(F)F)nn1Cc1ccc(C#N)cc1,cell-free assay,,competition with immobilised ligand,1 µM,remaining binding,100%
Cc1cnc(NC2CCOCC2)nc1-n1cnc(C(=O)NC(CN)c2cc(F)cc(Cl)c2)c1 (centres unmarked),enzyme activity,inhibitor,radiometric,1 µM,remaining activity,36%
Oc1cccc(-c2nc(N3CCOCC3)c3oc4ncccc4c3n2)c1,enzyme activity,inhibitor,,10 µM,remaining activity,86%
COc1cc(/C=C/C(=O)CC(=O)/C=C/c2ccc(O)c(OC)c2)ccc1O,enzyme activity,inhibitor,,1 µM,activity vs control,99%
Cn1c(=O)n(-c2ccc(C(C)(C)C#N)cc2)c2c3cc(-c4cnc5ccccc5c4)ccc3ncc21,enzyme activity,inhibitor,,10 µM,remaining activity,145%
O=C1Nc2ccc(Cl)cc2C1=Cc1cc(Cl)c(O)c(Cl)c1,cell-free assay,,,0.5 µM,remaining signal,86%
COc1cc2ncnc(Nc3ccc(Oc4ccccc4)c(C)c3C)c2cc1OC,enzyme activity,inhibitor,,1 µM,inhibition,1%
Cn1c2c(c3ccccc31)C(C#N)C(C)(C)NC2=O (centres unmarked),thermal stability,,DSF,10 µM,ΔTm,-0.1 °C
COc1cc(Cl)c(C(=O)N[C@@H](CN[C@H]2CC[C@@H](N)CC2)Cc2ccc(C#N)cc2)cc1-c1ccc(CN[C@H](C)c2ccc(C)cc2)o1,enzyme activity,inhibitor,,1 µM,remaining activity,114%
Nc1nc(NC2CCCCC2)sc1C(=O)c1ccccc1,enzyme activity,inhibitor,,10 µM,remaining activity,93%
FC(F)(F)Oc1cccc(-c2cnc3ccc(-c4ccncc4)nn23)c1,enzyme activity,inhibitor,radiometric,1 µM,activity vs control,91%
CNC(=O)c1ccc(Nc2ncc(C(F)(F)F)c(NCc3nccnc3N(C)S(C)(=O)=O)n2)cc1,cell-free assay,,competition with immobilised ligand,0.1 µM,remaining binding,75%
Nc1nc(Nc2ccccc2)sc1C(=O)c1c(F)cccc1F,enzyme activity,inhibitor,,10 µM,remaining activity,92%
Cc1c(NC(=O)c2cc(C(N)=O)nc3cc(F)ccc23)c(C(F)(F)F)nn1Cc1ccc(C(C)(C)C)cc1,cell-free assay,,competition with immobilised ligand,1 µM,remaining binding,100%
Cc1ccc(NC(=O)c2ccc(CN3CCN(C)CC3)cc2)cc1Nc1nc(-c2cccnc2)cs1,cell-free assay,,,0.5 µM,remaining signal,96.7%
CS(=O)(=O)NCC[C@H](NC(=O)c1cncc2c1cnn2-c1ccc(F)cc1)c1ccnc(S(C)(=O)=O)c1,cell-free assay,,competition with immobilised ligand,1 µM,remaining binding,97%
CNCc1ccc(-c2cc(-c3nc(-c4ccc(S(=O)(=O)C(C)C)cc4)cnc3N)on2)cc1,enzyme activity,inhibitor,,2 µM,inhibition,2%
COc1cc(Nc2cnc(C#N)c(O[C@H](C)CN(C)C)n2)ncc1-c1cnn(C)c1,enzyme activity,inhibitor,radiometric,1 µM,remaining activity,58%
Cn1c2c(c3ccc(Cl)c(Cl)c31)C(C#N)C(C)(C)NC2=O (centres unmarked),thermal stability,,DSF,10 µM,ΔTm,-0.9 °C
CN(C)C1CCN(CC#Cc2nn(C3CCCC3)c3nc(NCc4ccccc4)ncc23)C1 (centres unmarked),enzyme activity,inhibitor,FRET,10 µM,inhibition,15%
CN(c1ccnc(CNc2nc(Nc3ccc4c(c3)CC(=O)N4)ncc2C(F)(F)F)n1)S(C)(=O)=O,cell-free assay,,competition with immobilised ligand,1 µM,remaining binding,83%
Cn1c2c(Cl)c(Cl)ccc2c2cc(N)[nH]c(=O)c21,thermal stability,,DSF,10 µM,ΔTm,1.8 °C
Cc1ccc(Nc2nccc(N(C)c3ccc4c(C)n(C)nc4c3)n2)cc1S(N)(=O)=O,enzyme activity,inhibitor,,10 µM,inhibition,91%
O=C(NS(=O)(=O)c1ccc(NCC2CCOCC2)c([N+](=O)[O-])c1)c1ccc(N2CCN(Cc3ccc(C(F)(F)F)cc3-c3ccc(Cl)cc3)CC2)cc1Oc1cnc2[nH]ccc2c1,cell-free assay,,competition with immobilised ligand,1 µM,remaining binding,100%
CCN1CCC2(CC1)NC(=O)c1c(c3ccc(Cl)c(Cl)c3n1C)C2C#N (racemic),thermal stability,,DSF,10 µM,ΔTm,0 °C
Cc1sc(C(=O)NC2COC2)cc1-n1cc(NC(=O)Nc2c(F)cccc2Cl)cn1,enzyme activity,inhibitor,,10 µM,remaining activity,88%
FC(F)(F)c1ccc2c(c1)nc(-c1cccnc1)n2C1CC1,cell-free assay,,competition with immobilised ligand,1 µM,remaining binding,100%
Cn1c2c(c3ccc(Cl)c(Cl)c31)C(C#N)C1(CCOCC1)NC2=O (centres unmarked),thermal stability,,DSF,10 µM,ΔTm,-0.2 °C
CSc1nc(C)c(-c2ccnc(Nc3ccc(N4CCOCC4)cc3)c2)[nH]1,enzyme activity,inhibitor,,10 µM,inhibition,20%
